inhibition, fluorescence ratio (Tl flux) and outcome data for 5 compounds are collected here from PubChem BioAssay.

Some of the results follow. Unmarked numbers belong to inactive results. Calls of active or inactive are those of the source.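 The calls were made as follows, unless noted: active = mean of duplicate thallium-flux fluorescence ratios in parental host cells more than 5 SD below the buffer control mean (cut at about 0.38 in these data); inactive = the rest.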

What is called inhibition is the change of the read-out against control, counted positive when it falls.

Chain of Potassium voltage-gated channel subfamily KQT member 1 (Homo sapiens) (P51787 whole entry, looked up): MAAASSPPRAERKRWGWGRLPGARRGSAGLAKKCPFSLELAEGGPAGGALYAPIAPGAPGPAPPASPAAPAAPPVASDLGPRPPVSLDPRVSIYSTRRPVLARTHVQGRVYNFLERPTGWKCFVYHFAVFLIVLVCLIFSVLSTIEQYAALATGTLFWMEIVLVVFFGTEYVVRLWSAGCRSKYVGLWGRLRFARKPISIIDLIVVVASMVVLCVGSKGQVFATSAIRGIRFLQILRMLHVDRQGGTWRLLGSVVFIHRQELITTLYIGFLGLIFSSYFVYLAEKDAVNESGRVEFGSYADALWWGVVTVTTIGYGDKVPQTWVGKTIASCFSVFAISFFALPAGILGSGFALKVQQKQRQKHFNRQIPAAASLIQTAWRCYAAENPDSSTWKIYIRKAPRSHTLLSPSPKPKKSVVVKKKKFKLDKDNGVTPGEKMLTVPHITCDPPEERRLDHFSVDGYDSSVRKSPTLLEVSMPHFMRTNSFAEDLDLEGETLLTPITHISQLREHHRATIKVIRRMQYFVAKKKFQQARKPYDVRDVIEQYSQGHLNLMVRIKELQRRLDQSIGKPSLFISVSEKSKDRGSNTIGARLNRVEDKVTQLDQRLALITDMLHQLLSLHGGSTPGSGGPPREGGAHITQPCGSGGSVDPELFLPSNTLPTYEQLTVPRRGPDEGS
Chain of Potassium voltage-gated channel subfamily E member 1 (Homo sapiens) + Potassium voltage-gated channel subfamily KQT member 1 (Homo sapiens) (P51787 whole entry, looked up): as the sequence (P51787 whole entry, looked up) above
Chain of Potassium voltage-gated channel subfamily KQT member 2 (Rattus norvegicus) (O88943 whole entry, looked up): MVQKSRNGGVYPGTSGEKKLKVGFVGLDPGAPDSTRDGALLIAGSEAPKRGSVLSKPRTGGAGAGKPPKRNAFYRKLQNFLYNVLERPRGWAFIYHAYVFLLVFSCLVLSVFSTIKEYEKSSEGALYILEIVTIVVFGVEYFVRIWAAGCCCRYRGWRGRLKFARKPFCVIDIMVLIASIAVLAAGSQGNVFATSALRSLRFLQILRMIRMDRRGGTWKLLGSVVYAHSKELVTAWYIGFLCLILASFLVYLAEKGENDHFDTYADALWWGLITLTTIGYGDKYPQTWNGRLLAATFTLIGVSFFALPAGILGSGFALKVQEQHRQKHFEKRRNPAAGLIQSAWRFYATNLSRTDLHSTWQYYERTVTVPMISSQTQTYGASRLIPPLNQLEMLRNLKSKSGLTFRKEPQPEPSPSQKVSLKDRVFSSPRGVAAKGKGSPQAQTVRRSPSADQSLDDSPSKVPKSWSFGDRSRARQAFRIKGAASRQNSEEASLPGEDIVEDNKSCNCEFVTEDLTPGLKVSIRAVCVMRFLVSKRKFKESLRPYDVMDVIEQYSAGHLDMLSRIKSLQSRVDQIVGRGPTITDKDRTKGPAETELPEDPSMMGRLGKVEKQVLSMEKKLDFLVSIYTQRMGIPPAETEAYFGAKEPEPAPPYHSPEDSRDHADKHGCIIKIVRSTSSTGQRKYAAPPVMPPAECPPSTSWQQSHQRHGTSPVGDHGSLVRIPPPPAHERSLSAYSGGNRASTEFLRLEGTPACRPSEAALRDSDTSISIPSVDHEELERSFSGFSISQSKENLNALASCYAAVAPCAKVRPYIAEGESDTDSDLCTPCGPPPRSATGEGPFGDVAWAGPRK

One experiment has as its target Potassium voltage-gated channel subfamily KQT member 1 (Homo sapiens) (UniProt P51787). The experiment is described as follows: KCNQ1 potassium channel inhibitors, confirmation, cell-based, Tl flux, duplicate (AID 588353;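 active = primary screen active, with duplicate mean exceeding buffer control mean plus 3 SD of buffer wells, cut at about 28% in these data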;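 also: 0% = buffer control ratio and 100% = XE991 inhibitor control ratio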). The following applies: KCNQ1 cell line, FluxOR thallium flux fluorescence, at 10 µM, active compounds read high. In a few lines: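 Assay system – KCNQ1 CHO cells · Probe or stimulus – Tl2SO4 plus K2SO4 stimulus, each 12.5 mM in 5x stock · Times – dye loading 90 min, compound 20 min, both room temperature · Signal – kinetic FluxOR thallium-sensitive dye fluorescence, 10 s baseline, 110 s post-stimulus · Measure – percent inhibition of fluorescence change ratio, scaled buffer to XE991 · Repeats – duplicate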
`Cc1cccc(N2CCN(C(=O)c3cnn4c(C(F)F)cc(-c5ccccc5)nc34)CC2)c1C`: the inhibition is 146% (active).

Consider `CCc1noc(C)c1C(=O)Oc1ccc(N(C)S(=O)(=O)c2ccc(C)c(C)c2)cc1`, for which the inhibition is 108% (active).

For `CCSc1nsc(NC(=O)Nc2cccc(C(C)=O)c2)n1`, the inhibition was 112% (active).

With `O=C(CCN1c2ccccc2Sc2ccccc21)Nc1ccccc1`, the inhibition was 164% (active).

As to `CCn1c(C)c(C)c2cc(C(=O)N3CCN(c4cccc(C)c4C)CC3)ccc21`, the inhibition is 106% (active).

System in another experiment: not listed separately
The experiment can be described thus: thallium flux effects in parental CHO cells, counter-screen for KCNQ1 inhibitor project, cell-based, Tl flux (AID 588366).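 Also: ratio is peak minus minimum fluorescence divided by baseline fluorescence; actives read low.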 The following applies: parental CHO-K1, FluxOR thallium flux fluorescence ratio; at 10 µM; active compounds read low; zero means no signal rise above baseline. In a few lines:
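System: parental CHO-K1 cells lacking KCNQ1 channel expression. Probe or stimulus: depolarizing K2SO4 plus Tl2SO4 stimulus, each 12.5 mM in 5x stock. Times: 90 min dye load, 20 min compound, room temperature. Measured by: real-time thallium-sensitive FluxOR dye fluorescence reading. Read-out: baseline-normalized fluorescence amplitude ratio, averaged over duplicates. Repeats: duplicates.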
For orientation: A counterscreen serves to expose hits that act by an unwanted route or on another target.
As for `Cc1cccc(N2CCN(C(=O)c3cnn4c(C(F)F)cc(-c5ccccc5)nc34)CC2)c1C`, the fluorescence ratio (Tl flux) is 0.416.

Turning to `CCc1noc(C)c1C(=O)Oc1ccc(N(C)S(=O)(=O)c2ccc(C)c(C)c2)cc1`, the fluorescence ratio (Tl flux) is 0.408.

`CCSc1nsc(NC(=O)Nc2cccc(C(C)=O)c2)n1`: the fluorescence ratio (Tl flux) was 0.514.

On to `O=C(CCN1c2ccccc2Sc2ccccc21)Nc1ccccc1`, for which the fluorescence ratio (Tl flux) is 0.384.

Take `CCn1c(C)c(C)c2cc(C(=O)N3CCN(c4cccc(C)c4C)CC3)ccc21`: the fluorescence ratio (Tl flux) was 0.475.

A further experiment has as its target Potassium voltage-gated channel subfamily KQT member 1 (Homo sapiens) (UniProt P51787). The experiment is described as follows: KCNQ1 channel inhibitors, confirmation, orthogonal assay, cell-based, automated electrophysiology (AID 624120;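 active = KCNQ1 current drop exceeding 3 SD of negative control wells, seen in both duplicate runs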). The following applies: KCNQ1-CHO cells, automated patch clamp current; at 10 µM. The procedure, abridged: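 Assay system: KCNQ1-expressing CHO cells. Medium: external buffer at pH 7.4. Doses: single test compound dose of 10 µM final. Detection: amphotericin-perforated automated patch clamp. Evaluation: percent change in steady-state +40 mV current, post- versus pre-compound. Benchmarks: negative controls.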
A general note: Patch clamp records ionic current or voltage across a cell membrane.
Turning to `Cc1cccc(N2CCN(C(=O)c3cnn4c(C(F)F)cc(-c5ccccc5)nc34)CC2)c1C`, the outcome was inactive.

Regarding `CCc1noc(C)c1C(=O)Oc1ccc(N(C)S(=O)(=O)c2ccc(C)c(C)c2)cc1`, the compound was classed as inactive.

For the compound `CCSc1nsc(NC(=O)Nc2cccc(C(C)=O)c2)n1`, the compound was classed as inactive.

Regarding `O=C(CCN1c2ccccc2Sc2ccccc21)Nc1ccccc1`, the result was inactive.

Regarding `CCn1c(C)c(C)c2cc(C(=O)N3CCN(c4cccc(C)c4C)CC3)ccc21`, the call was inactive.

Another experiment addresses Potassium voltage-gated channel subfamily KQT member 2 (Rattus norvegicus) (UniProt O88943). The experiment is described as follows: KCNQ2 channel inhibition, selectivity assay for KCNQ1 inhibitor project, cell-based (AID 651746;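 active = mean percent inhibition of the KCNQ2 thallium signal more than 5 SD above the buffer-only control wells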;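 as to inhibition: 0% = buffer control wells and 100% = XE-991 inhibitor control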). The following applies: KCNQ2 cells, FluxOR thallium flux fluorescence, at 10 µM; active compounds read high.
Consider `Cc1cccc(N2CCN(C(=O)c3cnn4c(C(F)F)cc(-c5ccccc5)nc34)CC2)c1C`, for which the inhibition is 115% (active).

On to `CCc1noc(C)c1C(=O)Oc1ccc(N(C)S(=O)(=O)c2ccc(C)c(C)c2)cc1`, for which the inhibition is 95.3% (active).

`CCSc1nsc(NC(=O)Nc2cccc(C(C)=O)c2)n1`: the outcome was inactive.

As to `O=C(CCN1c2ccccc2Sc2ccccc21)Nc1ccccc1`, the inhibition was 118% (active).

As to `CCn1c(C)c(C)c2cc(C(=O)N3CCN(c4cccc(C)c4C)CC3)ccc21`, the inhibition was 66.3% (active).

In a further experiment the target is Potassium voltage-gated channel subfamily E member 1 (Homo sapiens) + Potassium voltage-gated channel subfamily KQT member 1 (Homo sapiens) (UniProt P15382+P51787). The experiment is described as follows: KCNQ1/KCNE1 channel inhibition, selectivity assay for KCNQ1 inhibitor project, CHO-K1 cells, thallium flux, FluxOR (AID 652147;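 active = mean percent inhibition of duplicate wells above the buffer-only control mean plus 3 SD of those controls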;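 as to inhibition: 0% = buffer only wells and 100% = XE-991 inhibitor control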). The following applies: FluxOR thallium flux fluorescence, at 10 µM; active compounds read high. In a few lines:
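Test system: cells expressing KCNQ1/KCNE1 channels; Probe or stimulus: Tl2SO4 plus K2SO4 stimulus, each 12.5 mM in 5x stock; Times: 20 min compound pre-incubation at room temperature; Technique: kinetic FluxOR thallium-sensitive fluorescence, 1 Hz sampling, 150 s post-stimulus.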
On to `CCc1noc(C)c1C(=O)Oc1ccc(N(C)S(=O)(=O)c2ccc(C)c(C)c2)cc1`, for which the inhibition is 83.5% (active).

In the case of `CCSc1nsc(NC(=O)Nc2cccc(C(C)=O)c2)n1`, the result was inactive.

On to `O=C(CCN1c2ccccc2Sc2ccccc21)Nc1ccccc1`, for which the inhibition was 186% (active).

On to `CCn1c(C)c(C)c2cc(C(=O)N3CCN(c4cccc(C)c4C)CC3)ccc21`, for which the inhibition was 180% (active).
